What all share (type): functional
Experiment [1] has as its system Candida albicans. Description: Antifungal activity against Candida albicans after 48 hrs by M27-A3 CLSI method. An outline of the steps: (§1)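 Broth microdilution in RPMI 1640, two-fold serial dilutions, final test range 0.125–64 µg mL-1 (fluconazole reference 0.0078–128 µg mL-1). Inoculum 1.0×10^3–1.5×10^3 cells mL-1 from yeasts grown 24 h at 35 °C on Sabouraud dextrose agar. Incubation 35 °C, read at 48 h. MIC = lowest concentration giving >50% turbidity decrease versus growth control. Run three times in triplicate. C. parapsilosis ATCC22019 served as QC.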

Experiment [2] concerns Candida albicans. Description: Antifungal activity against Candida albicans ATCC 24433 after 48 hrs by M27-A3 CLSI method. Particulars: Candida albicans, ATCC 24433, 48 h; read-out: MIC. An outline of the steps: as §1
The test system of experiment [3] is Candida albicans. In words: Antifungal activity against Candida albicans ATCC 3153 after 48 hrs by M27-A3 CLSI method. Particulars: ATCC 3153, 48 h. An outline of the steps:
as §1

Experiment [4] has as its system Candida albicans. In words: Antifungal activity against Candida albicans ATCC 10231 after 48 hrs by M27-A3 CLSI method. Particulars: ATCC 10231, 48 h. An outline of the steps:
as §1

The subject of experiment [5] is Candida albicans. Description: Antifungal activity against Candida albicans ATCC 76615 after 48 hrs by M27-A3 CLSI method. Particulars: ATCC 76615, 48 h. An outline of the steps: as §1
In a further experiment the test system is Candida. Description: Antifungal activity against Candida sp. after 48 hrs by M27-A3 CLSI method. An outline of the steps:
as §1

The test system of experiment [6] is Candida parapsilosis. Description: Antifungal activity against Candida parapsilosis ATCC 22019 after 48 hrs by M27-A3 CLSI method. Particulars: Lodderomyces parapsilosis, ATCC 22019, 48 h. Put shortly: as §1
The test system of experiment [7] is Candida parapsilosis. Description: Antifungal activity against Candida parapsilosis DSM 11224 after 48 hrs by M27-A3 CLSI method. To be noted: Lodderomyces parapsilosis, DSM 11224, 48 h; read-out: MIC. Put shortly:
as §1

Experiment [8] deals with Candida tropicalis. In words: Antifungal activity against Candida tropicalis PMC 0910 after 48 hrs by M27-A3 CLSI method. To be noted: PMC 0910, 48 h. An outline of the steps:
as §1

Experiment [9] deals with Candida tropicalis. In words: Antifungal activity against Candida tropicalis DSM 11953 after 48 hrs by M27-A3 CLSI method. Particulars: DSM 11953, 48 h. Put shortly: as §1
Experiment [10] has as its system Pichia kudriavzevii. Description: Antifungal activity against Candida krusei DSM 6128 after 48 hrs by M27-A3 CLSI method. To be noted: DSM 6128, 48 h. Put shortly: as §1
The test system of a further experiment is Nakaseomyces glabratus. In words: Antifungal activity against Candida glabrata PMC 0805 after 48 hrs by M27-A3 CLSI method. Particulars: PMC 0805, 48 h. Put shortly:
as §1

The test system of experiment [11] is Pichia kudriavzevii. Description: Antifungal activity against Candida krusei PMC 0613 after 48 hrs by M27-A3 CLSI method. Particulars: Pichia kudriavzevii, PMC 0613, 48 h; read-out: MIC. An outline of the steps:
as §1

Each structure is given as a SMILES string. Values after ≈ are worked out from the molar mass of the structure shown.

In general, MIC refers to the lowest concentration found to suppress growth. As usually defined, the MIC50 is an inhibitory concentration at the 50% level, which refers to growth in some studies and to a panel of isolates in others. For orientation: MIC90 means an inhibitory concentration at the 90% level, which refers to growth in some studies and to a panel of isolates in others. Take `O=C(COc1ccccc1)OC(Cn1ccnc1)c1ccc(Cl)cc1` (racemic): the minimal inhibitory concentration (MIC) against Candida albicans [1] is 67.7 µg/mL (≈ 190 µM); in the experiment with Candida albicans [2], 2 µg/mL (≈ 5.61 µM); in the experiment with Candida albicans [3], 16 µg/mL (≈ 44.8 µM); with Candida albicans [4], 4 µg/mL (≈ 11.2 µM); in the experiment on Candida albicans [5], more than 64 µg/mL; in the experiment on Candida it was 51.3 µg/mL (≈ 144 µM). The MIC in the experiment with Candida parapsilosis [6] is 32 µg/mL (≈ 89.7 µM); with Candida parapsilosis [7] it was 8 µg/mL (≈ 22.4 µM); in the experiment with Candida tropicalis [8], 4 µg/mL (≈ 11.2 µM); in the experiment on Candida tropicalis [9] it was more than 64 µg/mL; against Pichia kudriavzevii [10] it was more than 64 µg/mL; against Nakaseomyces glabratus, 16 µg/mL (≈ 44.8 µM). Also, in the experiment with Pichia kudriavzevii [11], the MIC is 16 µg/mL (≈ 44.8 µM). Besides, the MIC50 against Candida albicans [1] came to 64 µg/mL (≈ 179 µM); with Candida it was 16 µg/mL (≈ 44.8 µM). For the same molecule, the MIC90 in the experiment with Candida albicans [1] and with Candida was 128 µg/mL (≈ 359 µM) each time.

On to `Cl.O=C(OC(Cn1ccnc1)c1ccc(F)cc1)c1cccc(C(F)(F)F)c1` (racemic; 4b), for which the MIC is 34.3 µg/mL with Candida albicans [1]; 8 µg/mL in the experiment with Candida albicans [2]; 8 µg/mL with Candida albicans [3]; 8 µg/mL with Candida albicans [4]; not below 64 µg/mL in the experiment on Candida albicans [5]; 22.6 µg/mL against Candida. For the same molecule, the minimum inhibitory concentration (MIC) in the experiment with Candida parapsilosis [6] came to 32 µg/mL; in the experiment with Candida parapsilosis [7], 8 µg/mL; in the experiment on Candida tropicalis [8], 1 µg/mL; in the experiment with Candida tropicalis [9], 32 µg/mL; with Pichia kudriavzevii [10] it was 64 µg/mL; with Nakaseomyces glabratus, 32 µg/mL. Also, the MIC in the experiment on Pichia kudriavzevii [11] stood at 16 µg/mL. Besides, the MIC50 against Candida albicans [1] was 8 µg/mL; in the experiment with Candida, 16 µg/mL. Besides, the MIC90 is 64 µg/mL with Candida albicans [1] and 32 µg/mL in the experiment on Candida.

As for `CC(C)c1ccc(NC(=O)OC(Cn2ccnc2)c2ccc(Cl)cc2)cc1` (racemic), the MIC is 60 µg/mL (≈ 156 µM) against Candida albicans [1]; 16 µg/mL (≈ 41.7 µM) with Candida albicans [2]; 16 µg/mL (≈ 41.7 µM) against Candida albicans [3]; 4 µg/mL (≈ 10.4 µM) against Candida albicans [4]; more than 64 µg/mL against Candida albicans [5]; 115 µg/mL (≈ 299 µM) against Candida. For the same molecule, the MIC in the experiment with Candida parapsilosis [6], in the experiment on Candida parapsilosis [7], in the experiment on Candida tropicalis [8], in the experiment on Candida tropicalis [9], against Pichia kudriavzevii [10] and in the experiment with Nakaseomyces glabratus was more than 64 µg/mL each time. Further, in the experiment on Pichia kudriavzevii [11], the minimum inhibitory concentration (MIC) is more than 64 µg/mL. Further, the MIC50 against Candida albicans [1] stood at 64 µg/mL (≈ 167 µM); in the experiment with Candida it was 128 µg/mL (≈ 333 µM). The MIC90 in the experiment with Candida albicans [1] and with Candida was 128 µg/mL (≈ 333 µM) throughout.

With `CC(C)c1ccc(NC(=O)OC(Cn2ccnc2)c2ccccc2)cc1` (racemic), the MIC in the experiment on Candida albicans [1] was 77.7 µg/mL (≈ 222 µM); in the experiment with Candida albicans [2], 32 µg/mL (≈ 91.6 µM); against Candida albicans [3] it was not below 64 µg/mL; with Candida albicans [4], 64 µg/mL (≈ 183 µM); against Candida albicans [5], not below 64 µg/mL; against Candida, 107 µg/mL (≈ 305 µM). Further, the MIC in the experiment with Candida parapsilosis [6] was 64 µg/mL (≈ 183 µM); with Candida parapsilosis [7] it was more than 64 µg/mL; against Candida tropicalis [8] it was 64 µg/mL (≈ 183 µM); in the experiment with Candida tropicalis [9] it was more than 64 µg/mL; against Pichia kudriavzevii [10], more than 64 µg/mL; in the experiment with Nakaseomyces glabratus, more than 64 µg/mL. Further, the MIC with Pichia kudriavzevii [11] stood at 64 µg/mL (≈ 183 µM). Further, the results for the MIC50 against Candida albicans [1] and in the experiment on Candida were 64 µg/mL (≈ 183 µM) and 128 µg/mL (≈ 366 µM), respectively. In addition, the MIC90 with Candida albicans [1] and against Candida was 128 µg/mL (≈ 366 µM) each time.

Take `O=C(OC(Cn1ccnc1)c1ccccc1)c1ccc(C(F)(F)F)cc1` (racemic): the minimum inhibitory concentration (MIC) against Candida albicans [1] is 33.1 µg/mL (≈ 91.9 µM); in the experiment on Candida albicans [2], 8 µg/mL (≈ 22.2 µM); against Candida albicans [3], 8 µg/mL (≈ 22.2 µM); in the experiment on Candida albicans [4], 8 µg/mL (≈ 22.2 µM); against Candida albicans [5], not below 64 µg/mL; against Candida, 55.5 µg/mL (≈ 154 µM). The MIC is 64 µg/mL (≈ 178 µM) in the experiment on Candida parapsilosis [6]; 32 µg/mL (≈ 88.8 µM) in the experiment on Candida parapsilosis [7]; 4 µg/mL (≈ 11.1 µM) against Candida tropicalis [8]; 16 µg/mL (≈ 44.4 µM) in the experiment with Candida tropicalis [9]; more than 64 µg/mL against Pichia kudriavzevii [10]; 8 µg/mL (≈ 22.2 µM) in the experiment with Nakaseomyces glabratus. Also, the minimal inhibitory concentration (MIC) with Pichia kudriavzevii [11] came to 64 µg/mL (≈ 178 µM). Also, the MIC50 in the experiment with Candida albicans [1] was determined as 8 µg/mL (≈ 22.2 µM); in the experiment on Candida, 32 µg/mL (≈ 88.8 µM). In addition, the results for the MIC90 against Candida albicans [1] and with Candida were 64 µg/mL (≈ 178 µM) and 128 µg/mL (≈ 355 µM), respectively.

For the molecule `CC(C)c1ccc(NC(=O)OC(Cn2ccnc2)c2ccc(F)cc2)cc1` (racemic), the minimal inhibitory concentration (MIC) against Candida albicans [1] is 39.6 µg/mL (≈ 108 µM); with Candida albicans [2], 1 µg/mL (≈ 2.72 µM); against Candida albicans [3], 16 µg/mL (≈ 43.5 µM); against Candida albicans [4] it was 2 µg/mL (≈ 5.44 µM); in the experiment on Candida albicans [5], not below 64 µg/mL; in the experiment with Candida, 68.4 µg/mL (≈ 186 µM). Moreover, the MIC in the experiment on Candida parapsilosis [6] was more than 64 µg/mL; in the experiment with Candida parapsilosis [7] it was 16 µg/mL (≈ 43.5 µM); against Candida tropicalis [8] it was 4 µg/mL (≈ 10.9 µM); in the experiment with Candida tropicalis [9], more than 64 µg/mL; against Pichia kudriavzevii [10], 16 µg/mL (≈ 43.5 µM); against Nakaseomyces glabratus it was more than 64 µg/mL. Besides, the MIC in the experiment with Pichia kudriavzevii [11] was determined as 64 µg/mL (≈ 174 µM). Moreover, the MIC50 is 16 µg/mL (≈ 43.5 µM) in the experiment on Candida albicans [1] and 4 µg/mL (≈ 10.9 µM) with Candida. Besides, the values for the MIC90 against Candida albicans [1] and in the experiment with Candida were 64 µg/mL (≈ 174 µM) and 128 µg/mL (≈ 348 µM), respectively.

Source of the values: ChEMBL document CHEMBL1944618, “Synthesis and antifungal activity of a new series of 2-(1H-imidazol-1-yl)-1-phenylethanol derivatives” (Eur J Med Chem, 2012).
